ChEMBL document CHEMBL1127351, “Technetium-99m N,N'-bis(2-mercapto-2-methylpropyl)-2-aminobenzylamine: technetium-99m complexes of a novel bis(aminoethanethiol) ligand” (J Med Chem, 1994)

Columns and labels:
[1] = organism: Rattus norvegicus; assay: Biodistribution of compound was tested in rat heart at 15 min; assay type: ADME, organism-based; details: in vivo, 0.25 h
In short: (§1)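 Male Sprague-Dawley rats (200–300 g) under ether anesthesia got an iv injection of 0.2 mL saline containing the 99mTc complex (2–5 μCi). At set times, blood was drawn by cardiac puncture and rats were killed by cardiectomy. Organs were excised, weighed and gamma-counted. % dose/organ was taken against diluted injected-dose standards. Values are the mean of three rats ± SEM.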

[2] = organism: Rattus norvegicus; assay: Biodistribution of compound was tested in rat lung at 60 min; assay type: ADME, organism-based; details: in vivo, 1 h; in short: as §1
[3] = organism: Rattus norvegicus; assay: Biodistribution of compound was tested in rat spleen at 60 min; assay type: ADME, organism-based; details: in vivo, 1 h; in short: as §1
[4] = organism: Rattus norvegicus; assay: Biodistribution of compound was tested in rat heart at 60 min; assay type: ADME, organism-based; details: in vivo, 1 h; in short: as §1
[5] = organism: Rattus norvegicus; assay: Biodistribution of compound was tested in rat brain at 2 min; assay type: ADME, organism-based; details: in vivo; in short: as §1
[6] = organism: Rattus norvegicus; assay: Biodistribution of compound was tested in rat blood at 60 min; assay type: ADME, organism-based; details: in vivo, 1 h; in short: as §1
[7] = organism: Rattus norvegicus; assay: Biodistribution of compound was tested in rat spleen at 2 min; assay type: ADME, organism-based; details: in vivo; in short: as §1
[8] = organism: Rattus norvegicus; assay: Biodistribution of compound was tested in rat kidney at 15 min; assay type: ADME, organism-based; details: in vivo, 0.25 h; in short: as §1
[9] = organism: Rattus norvegicus; assay: Biodistribution of compound was tested in rat skin at 60 min; assay type: ADME, organism-based, Zone of skin; details: in vivo, 1 h; in short: as §1
[10] = organism: Rattus norvegicus; assay: Biodistribution of compound was tested in rat blood at 2 min; assay type: ADME, organism-based; details: in vivo; in short: as §1
[11] = organism: Rattus norvegicus; assay: Biodistribution of compound was tested in rat kidney at 2 min; assay type: ADME, organism-based; details: in vivo; in short: as §1
[12] = organism: Rattus norvegicus; assay: Biodistribution of compound was tested in rat lung at 2 min; assay type: ADME, organism-based; details: in vivo; in short: as §1
[13] = organism: Rattus norvegicus; assay: Biodistribution of compound was tested in rat muscle at 15 min; assay type: ADME, organism-based, Muscle tissue; details: in vivo, 0.25 h; in short: as §1
[14] = organism: Rattus norvegicus; assay: Biodistribution of compound was tested in rat skin at 2 min; assay type: ADME, organism-based, Zone of skin; details: in vivo; in short: as §1
[15] = organism: Rattus norvegicus; assay: Biodistribution of compound was tested in rat skin at 15 min; assay type: ADME, organism-based, Zone of skin; details: in vivo, 0.25 h; in short: as §1
[16] = organism: Rattus norvegicus; assay: Biodistribution of compound was tested in rat spleen at 15 min; assay type: ADME, organism-based; details: in vivo, 0.25 h; in short: as §1
[17] = organism: Rattus norvegicus; assay: Biodistribution of compound was tested in rat kidney at 60 min; assay type: ADME, organism-based; details: in vivo, 1 h; in short: as §1
[18] = organism: Rattus norvegicus; assay: Biodistribution of compound was tested in rat heart at 2 min; assay type: ADME, organism-based; details: in vivo; in short: as §1
[19] = organism: Rattus norvegicus; assay: Biodistribution of compound was tested in rat lung at 15 min; assay type: ADME, organism-based; details: in vivo, 0.25 h; in short: as §1
[20] = organism: Rattus norvegicus; assay: Biodistribution of compound was tested in rat blood at 15 min; assay type: ADME, organism-based; details: in vivo, 0.25 h; in short: as §1
[21] = organism: Rattus norvegicus; assay: Biodistribution of compound was tested in rat liver at 15 min; assay type: ADME, organism-based; details: in vivo, 0.25 h; in short: as §1
[22] = organism: Rattus norvegicus; assay: Biodistribution of compound was tested in rat liver at 60 min; assay type: ADME, organism-based; details: in vivo, 1 h; in short: as §1
[23] = organism: Rattus norvegicus; assay: Biodistribution of compound was tested in rat liver at 2 min; assay type: ADME, organism-based; details: in vivo; in short: as §1
[24] = organism: Rattus norvegicus; assay: Biodistribution of compound was tested in rat brain at 15 min; assay type: ADME, organism-based; details: in vivo, 0.25 h; in short: as §1
[25] = organism: Rattus norvegicus; assay: Biodistribution of compound was tested in rat brain at 60 min; assay type: ADME, organism-based; details: in vivo, 1 h; in short: as §1
[26] = organism: Rattus norvegicus; assay: Biodistribution of compound was tested in rat muscle at 60 min; assay type: ADME, organism-based, Muscle tissue; details: in vivo, 1 h; in short: as §1
[27] = organism: Rattus norvegicus; assay: Biodistribution of compound was tested in rat muscle at 2 min; assay type: ADME, organism-based, Muscle tissue; details: in vivo; in short: as §1
[28] = organism: Rattus norvegicus; assay: Biodistribution of compound was tested in rat spleen at 30 min; assay type: ADME, organism-based; details: in vivo, 0.5 h; in short: as §1
[29] = organism: Rattus norvegicus; assay: Biodistribution of compound was tested in rat skin at 30 min; assay type: ADME, organism-based, Zone of skin; details: in vivo, 0.5 h; in short: as §1
[30] = organism: Rattus norvegicus; assay: Biodistribution of compound was tested in rat blood at 30 min; assay type: ADME, organism-based; details: in vivo, 0.5 h; in short: as §1
[31] = organism: Rattus norvegicus; assay: Biodistribution of compound was tested in rat lung at 30 min; assay type: ADME, organism-based; details: in vivo, 0.5 h; in short: as §1
[32] = organism: Rattus norvegicus; assay: Biodistribution of compound was tested in rat liver at 30 min; assay type: ADME, organism-based; details: in vivo, 0.5 h; in short: as §1
[33] = organism: Rattus norvegicus; assay: Biodistribution of compound was tested in rat brain at 30 min; assay type: ADME, organism-based; details: in vivo, 0.5 h; in short: as §1
[34] = organism: Rattus norvegicus; assay: Biodistribution of compound was tested in rat kidney at 30 min; assay type: ADME, organism-based; details: in vivo, 0.5 h; in short: as §1
[35] = organism: Rattus norvegicus; assay: Biodistribution of compound was tested in rat muscle at 30 min; assay type: ADME, organism-based, Muscle tissue; details: in vivo, 0.5 h; in short: as §1
[36] = organism: Rattus norvegicus; assay: Biodistribution of compound was tested in rat heart at 30 min; assay type: ADME, organism-based; details: in vivo, 0.5 h; in short: as §1

Substance: technicium complex
- Dose/organ [1]: 0.53%
- Dose/organ [2]: 0.5%
- Dose/organ [3]: 0.68%
- Dose/organ [4]: 0.28%
- Dose/organ [5]: 1.54%
- Dose/organ [6]: 1.27%
- Dose/organ [7]: 0.64%
- Dose/organ [8]: 1.54%
- Dose/organ [9]: 16.5%
- Dose/organ [10]: 4.37%
- Dose/organ [11]: 3.58%
- Dose/organ [12]: 1.79%
- Dose/organ [13]: 16.5%
- Dose/organ [14]: 13.48%
- Dose/organ [15]: 10.45%
- Dose/organ [16]: 0.72%
- Dose/organ [17]: 0.93%
- Dose/organ [18]: 1.28%
- Dose/organ [19]: 0.91%
- Dose/organ [20]: 2%
- Dose/organ [21]: 26.5%
- Dose/organ [22]: 20.75%
- Dose/organ [23]: 23.58%
- Dose/organ [24]: 0.72%
- Dose/organ [25]: 0.21%
- Dose/organ [26]: 20.08%
- Dose/organ [27]: 20.77%

Substance: tecnicium complex
- Dose/organ [28]: 0.3%
- Dose/organ [29]: 11.94%
- Dose/organ [5]: 1.07%
- Dose/organ [7]: 0.68%
- Dose/organ [30]: 3.22%
- Dose/organ [10]: 8.12%
- Dose/organ [31]: 1.98%
- Dose/organ [11]: 3.3%
- Dose/organ [32]: 22.65%
- Dose/organ [12]: 4.47%
- Dose/organ [14]: 3.94%
- Dose/organ [33]: 0.28%
- Dose/organ [18]: 1.15%
- Dose/organ [34]: 1.33%
- Dose/organ [23]: 22.76%
- Dose/organ [35]: 13.52%
- Dose/organ [36]: 0.24%
- Dose/organ [27]: 10.24%
